In the library only some 3.8% were active in any assay of this set; here they are far more common.
V-ATPase pHluor = alters yeast V-ATPase proton transport | S. cerevisiae, pHLuorin cytosolic pH fluorescence | response, % at 10 µM | actives 0.37% (n = 350,000) | AID 504577; in the data active = response mostly above about 7.3%, no sharp cut-off; inactive = mostly below about 5.4%; also: actives read high
B2AR ag = activates human beta-2 adrenergic receptor causing internalization; Am2.2-beta2AR cells, FAP receptor internalization, flow cytometry; response, % (no concentration beside the values); actives 0.43% (n = 340,000); AID 504454;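 active = response above a set limit, near 3 SD of response in nonfluorescent compounds, cut at about 42% in these data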
Target sequence (P07550 whole entry, looked up): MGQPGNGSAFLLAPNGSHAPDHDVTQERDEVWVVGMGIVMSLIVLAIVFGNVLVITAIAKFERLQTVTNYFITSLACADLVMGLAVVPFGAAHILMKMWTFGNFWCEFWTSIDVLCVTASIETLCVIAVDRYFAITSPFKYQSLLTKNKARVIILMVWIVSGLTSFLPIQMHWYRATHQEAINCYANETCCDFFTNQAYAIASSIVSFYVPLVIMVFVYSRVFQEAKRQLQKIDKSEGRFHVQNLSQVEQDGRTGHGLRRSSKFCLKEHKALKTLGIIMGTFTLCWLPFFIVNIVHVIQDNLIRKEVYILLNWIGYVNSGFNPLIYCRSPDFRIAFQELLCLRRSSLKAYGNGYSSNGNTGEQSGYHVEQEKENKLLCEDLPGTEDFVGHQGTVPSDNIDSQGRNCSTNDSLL
MPTP block = permeability transition pore inhibition; actives 1.4% (n = 360,000); isolated mouse mitochondria, Ca2+ swelling absorbance, 30 min; inhibition, % at 10 µM;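 active = inhibition of 50% or more, scaled per plate between neutral and stimulator controls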
rCAG RNA binder = r(CAG) repeat RNA binding; TO-PRO-1 dye displacement fluorescence; actives 1.3% (n = 370,000); inhibition, % at 3 µM;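 active = inhibition above the plate cutoff, the mean of all test compounds on that plate plus 3 SD, cut at about 35% in these data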;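 also: higher means more dye released from RNA so lower well fluorescence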
Granule exo inh = lytic granule exocytosis inhibition; TALL-104 LAMP-1 surface exposure, flow cytometry; cells stimulated with thapsigargin and PMA; inhibition, % at 10 µM; actives 0.66% (n = 360,000);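 active = inhibition above about 55%, limit read from the data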
T cell HTS = T cell immune modulation candidate. 2C CD8+ T cell-vesicle binding, flow cytometry; hits give low values. actives 0.068% (n = 330,000). response (vesicle binding), % at 7 µM. AID 2052;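 active = response, share of CD8 T cells binding vesicles, and their 90th percentile fluorescence all below set limits, cut at about 80% in these data, passing the limit was not always enough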;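 also: values below 100% mean blocked vesicle binding to the CD8+ T cells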
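Test system: purified 2C TCR transgenic mouse naive CD8+ T cells. Probe or stimulus: QL9-peptide-loaded Drosophila micro-vesicles bearing Ld, ICAM-1 and B7-1. Incubation: binding step 1.5 h, 37 °C, antibody labelling 20 min, ice. Measured by: flow cytometry of vesicle-bound cells.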
rCAG bind conf = r(CAG) RNA repeat binding, confirmation | AID 652065 | inhibition, % at 3 µM | actives 70% (n = 4,300) | TO-PRO-1 dye displacement fluorescence | shares compounds with rCAG RNA binder;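 active = inhibition above a per-plate cutoff, the mean inhibition of sample wells plus 3 SD, cut at about 35% in these data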;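 also: loss of TO-PRO-1 fluorescence as compound displaces dye from 1x1 AA loop RNA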
dCAG dye counter = disrupts DNA CAG TO-PRO-1 complex, flagging rCAG hits. d(CAG) DNA oligo TO-PRO-1 dye displacement, fluorescence. shares compounds with rCAG RNA binder. inhibition, % at 3 µM. actives 94% (n = 4,300). AID 652068;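 active = inhibition above its plate's cutoff, the mean test-well inhibition plus 3 SD, cut at about 4.8% in these data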;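 also: hits displace the dye from DNA and so lower well fluorescence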
DNA CAG DR = counter-screen for rCAG binders: inhibitors of DNA CAG TO-PRO-1 complex. shares compounds with rCAG RNA binder. DNA CAG/GTC duplex TO-PRO-1 dye displacement fluorescence. IC50, µM. actives 20% (n = 250); in the data active = IC50 below about 10 µM
Of the large screens only hits and unclear results are named; the others gave an inactive call (follow-up assays come after a bar, where shown).

CC(=O)NC(Cc1ccc2c(c1)OCO2)C(=O)N1CCCC1 (stereo not drawn)	none (no result: V-ATPase pHluor, B2AR ag, MPTP block, Granule exo inh, T cell HTS)
CCCn1nc(NS(C)(=O)=O)c2cc3cccc(C)c3nc21	none
COc1cccc(C2C(C(=O)c3cc4cccc(OC)c4o3)=C(O)C(=O)N2c2cc(C)on2)c1OC (stereo not drawn)	rCAG RNA binder 57.2 | rCAG bind conf 65.3 | dCAG dye counter 25.3
C=CCOC(=O)C1=C(C)N=c2sc(=C3C(=O)N(CC(=O)O)c4ccccc43)c(=O)n2C1c1ccc(OC)cc1 (stereo not drawn)	rCAG RNA binder 48 (no result: V-ATPase pHluor, B2AR ag, MPTP block, Granule exo inh, T cell HTS) | rCAG bind conf 75 | dCAG dye counter 41
O=C(Nc1ccc2[nH]ccc2c1)c1cc(-c2ccc(Cl)cc2)nc2ccccc12	none (no result: V-ATPase pHluor, B2AR ag, MPTP block, Granule exo inh, T cell HTS)
Cc1ccc(S(=O)(=O)Nc2ccc3c(c2)OCCO3)cc1	none
Cc1ccc2c(c1)N(CCCC(=O)NCc1c(F)cccc1F)C(=O)CO2	none (no result: V-ATPase pHluor, B2AR ag, MPTP block, Granule exo inh, T cell HTS)
O=C1S/C(=C\C=C\c2ccco2)C(=O)N1c1ccc(O)cc1	rCAG RNA binder 37.6 | rCAG bind conf inactive | dCAG dye counter 9.9
Cc1cc(/C=C2\SC(=S)NC2=O)c(C)[nH]1	rCAG RNA binder 35 | rCAG bind conf inactive | dCAG dye counter 6.9
CC(C)(C)c1ccc(-c2cc(-c3ccccc3O)[nH]n2)cc1	none
CS/C(=N\S(=O)(=O)c1cccs1)Nc1ccc(Cl)cc1	none
COC(=O)C1=C(O)/C(=C\c2ccc(CNS(=O)(=O)c3ccc(Cl)cc3)o2)N=C1C	rCAG RNA binder 37 | rCAG bind conf 42 | dCAG dye counter 15
CC(=O)c1cccc(NC(=S)NNC(=O)c2ccc(C)c([N+](=O)[O-])c2)c1	rCAG RNA binder 41 | rCAG bind conf 38 | dCAG dye counter 15
O=C(Nc1cc(-c2ccccc2)sc1C(=O)O)c1cccc(F)c1	rCAG RNA binder 73 | rCAG bind conf 70 | dCAG dye counter 33 | DNA CAG DR 4
CC1(C(=O)NNC(=O)c2ccc(=O)oc2)CC1Br (stereo not drawn)	rCAG RNA binder 43 | rCAG bind conf 60 | dCAG dye counter 24 | DNA CAG DR 9.9
CCCCOC(=O)Nc1ccc(S(=O)(=O)Nc2ccc([N+](=O)[O-])cc2)cc1	rCAG RNA binder 51 | rCAG bind conf inactive | dCAG dye counter 9.9
COc1ccc(C(=O)NC(=S)Nc2ccc(S(=O)(=O)Nc3cc(OC)nc(OC)n3)cc2)cc1	rCAG RNA binder 58.1 | rCAG bind conf 55.4 | dCAG dye counter 19.5
Cc1ccccc1S(=O)(=O)NC(=O)C1(C)CCN1C(=O)CCc1cccs1 (stereo not drawn)	none (no result: V-ATPase pHluor, B2AR ag, T cell HTS)
O=C(N[C@H](Cc1ccccc1)C(=O)N1CCN(CC(=O)N2CCCC2)CC1)[C@H]1O[C@@H](n2ccc(=O)[nH]c2=O)[C@H](O)[C@@H]1O	none (no result: V-ATPase pHluor, B2AR ag, MPTP block, Granule exo inh, T cell HTS)
CCCn1c(NC(=O)c2ccccc2)nc(Cc2ccccc2)c1Cc1ccccc1	none (no result: V-ATPase pHluor, B2AR ag, MPTP block, Granule exo inh, T cell HTS)
CCOc1cc(/C=N/Nc2cccc(C(=O)O)c2)ccc1OC(=O)c1ccccc1	rCAG RNA binder 36 (no result: T cell HTS) | rCAG bind conf 82 | dCAG dye counter 51
COCC(=O)N1CC[C@H]2[C@@H]1c1cc(-c3cccc(OC)c3)ccc1N(C)[C@H]2CO	none (no result: V-ATPase pHluor, B2AR ag, MPTP block, Granule exo inh, T cell HTS)
CC(=O)c1sc(NS(=O)(=O)c2ccc(C)cc2)nc1-c1ccccc1	rCAG RNA binder 42.3 | rCAG bind conf inactive | dCAG dye counter 7.5
COc1ccc(-n2c(SCC(=O)N/N=C/c3ccccc3OCC(=O)O)nc3ccccc3c2=O)cc1	rCAG RNA binder 43 | rCAG bind conf 47 | dCAG dye counter 13
COc1ccc2[nH]c3c(NCc4ccco4)ncnc3c2c1	none (no result: V-ATPase pHluor, B2AR ag, MPTP block, rCAG RNA binder, Granule exo inh)
Cc1ccc(CNC(=O)C(C)OC(=O)c2ccco2)cc1 (stereo not drawn)	rCAG RNA binder 56.5 | rCAG bind conf inactive | dCAG dye counter inactive
Cc1cc(NS(=O)(=O)c2ccc(NC(=O)COc3c(C)cc(Br)cc3C)cc2)no1	rCAG RNA binder 71 | rCAG bind conf 63 | dCAG dye counter 26
Cc1sc(-n2c(C)cc(/C=C3\SC(=S)NC3=O)c2C)c(C#N)c1C	rCAG RNA binder 69 | rCAG bind conf 76 | dCAG dye counter 35
Clc1ccc(-c2nnc3n2N=C(c2ccc(-c4ccccc4)cc2)CS3)c(Cl)c1	none (no result: V-ATPase pHluor, B2AR ag, MPTP block, Granule exo inh, T cell HTS)
CCCC(=O)Nc1nc(C)c(-c2csc(Nc3cc(OC)ccc3OC)n2)s1	none
O=C1NC(=O)/C(=C/c2ccc(-c3cc(C(=O)O)ccc3Cl)o2)S1	rCAG RNA binder 53 | rCAG bind conf 52 | dCAG dye counter 15
O=[N+]([O-])c1ccc(N=Nc2c(O)[nH]c3ccc(F)cc23)cc1	none
COc1ccc(-c2csc(C(C#N)=C(O)CSc3nccn3C)n2)cc1OC	rCAG RNA binder 54 (no result: T cell HTS) | rCAG bind conf inactive | dCAG dye counter 7.2
O=C(O)CCCn1c(O)c(C=C2N=c3ccccc3=N2)sc1=S	rCAG RNA binder 45 | rCAG bind conf inactive | dCAG dye counter 6.7
Brc1ccc(CN2CCCc3nc(-c4ccccc4)ccc32)cc1	none (no result: V-ATPase pHluor, B2AR ag, MPTP block, Granule exo inh, T cell HTS)
CC1=NN(C(=O)c2ccccc2)C(O)(c2ccc(Br)cc2)C1 (stereo not drawn)	none
COC(=O)c1cc2c(c3c4cc(OC)ccc4n(S(=O)(=O)c4cccc(C)c4)c13)C(=O)N(C)C2	none (no result: V-ATPase pHluor, B2AR ag, MPTP block, Granule exo inh, T cell HTS)
O=C(OC12CCCN(C1)/C(=C/c1cccc(Cl)c1)C2)c1cccc(F)c1 (stereo not drawn)	none (no result: V-ATPase pHluor, B2AR ag, MPTP block, Granule exo inh, T cell HTS)
Cc1ccc(OC(=O)N(C)C[C@H]2OCc3cn(nn3)CCCC(=O)N([C@@H](C)CO)C[C@@H]2C)cc1	none (no result: V-ATPase pHluor, B2AR ag, MPTP block, Granule exo inh, T cell HTS)
CCOC(=O)CNC(=O)CSc1nnc(-c2ccccc2)n1CC	none (no result: V-ATPase pHluor, B2AR ag, MPTP block, Granule exo inh, T cell HTS)
Cc1c(Nc2nc3ccccc3nc2NS(=O)(=O)c2cccc(Cl)c2)c(=O)n(-c2ccccc2)n1C	rCAG RNA binder 52 | rCAG bind conf 48 | dCAG dye counter 15
COC(=O)[C@]12C[C@H](CC(=O)NCCCCc3ccccc3)C(=O)N(Cc3ccccc3)C1=C[C@H](COCc1ccccc1)O[C@@H]2C	none (no result: V-ATPase pHluor, B2AR ag, MPTP block, Granule exo inh, T cell HTS)
CCOC(=O)c1c(NC(=O)CSc2nnc(C)s2)sc2c1CCCCC2	none
CCCCCCCCN1C(=O)[C@@H](CC(=O)NCCC(C)C)C[C@@]2(C(=O)OC)C1=C[C@H](COCc1ccccc1)O[C@@H]2C	none (no result: V-ATPase pHluor, B2AR ag, MPTP block, Granule exo inh, T cell HTS)
CCOC(=O)c1c(NC(=O)CSc2nnc(C)c(=O)[nH]2)sc2c1CCCC2	rCAG RNA binder 69.5 | rCAG bind conf 65.6 | dCAG dye counter 20.5

Compound activity: PubChem BioAssay, several laboratories
